Laboratory results taken from ChEMBL document CHEMBL1795283, “Dihydro-β-agarofuran sesquiterpenes isolated from Celastrus vulcanicola as potential anti-Mycobacterium tuberculosis multidrug-resistant agents” (2011).
Values after ≈ are worked out from the molar mass of the structure shown.

Assays:
[1] = tested on: Mycobacterium tuberculosis; test: Antimycobacterial activity against Mycobacterium tuberculosis isolate 02TBDM039EP097 after 24 hrs by tetrazolium microplate assay; type: functional; details: isolate 02TBDM039EP097, 24 h
Procedure, shortened: (§1)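 TEMA broth microdilution; inoculum from 20–30-day-old slant growth suspended in Tween 80/0.2% BSA, adjusted to McFarland No. 1, final ca. 1.2 × 10⁶ CFU/mL. Compound mixed 1:1 with inoculum, DMSO solvent control; sealed plates incubated 37 °C 5 days, then MTT/Tween 80 added, 24 h 37 °C; yellow-to-purple colour change read. MIC = lowest concentration giving 100% inhibition; means of 3 or 4 replicates.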

[2] = tested on: Mycobacterium tuberculosis; test: Antimycobacterial activity against Mycobacterium tuberculosis H37Rv after 24 hrs by tetrazolium microplate assay; type: functional; procedure, shortened: as §1

SMILES | MIC [1] | MIC [2]
CC(=O)O[C@H]1CC[C@@H](C)[C@]23OC(C)(C)[C@H]([C@H](OC(=O)/C=C/c4ccccc4)[C@H](OC(=O)c4ccccc4)[C@]12C)[C@H]3O | 12.5 µg/mL (≈ 22.2 µM) | > 25 µg/mL
CC(=O)O[C@H]1CC[C@](C)(O)[C@]23OC(C)(C)[C@H]([C@H](OC(=O)/C=C/c4ccccc4)[C@H](OC(=O)c4ccccc4)[C@]12C)[C@H]3O | 12.5 µg/mL (≈ 21.6 µM) | > 25 µg/mL
CC(=O)O[C@H]1[C@@H]2[C@@H](OC(=O)c3cccnc3)[C@]3(OC2(C)C)[C@H](C)CC[C@H](OC(C)=O)[C@@]3(C)[C@H]1OC(=O)c1ccccc1 | 25 µg/mL (≈ 43.1 µM) | > 25 µg/mL
CC1(C)O[C@]23[C@H](O)[C@H]1[C@H](O)[C@H](O)[C@]2(C)[C@@H](O)CC[C@]3(C)O | > 25 µg/mL | > 25 µg/mL
CC(=O)O[C@H]1[C@@H]2[C@@H](OC(C)=O)[C@@]3(OC2(C)C)[C@@](C)([C@@H](OC(C)=O)CC[C@]3(C)O)[C@H]1OC(C)=O | > 25 µg/mL | > 25 µg/mL
CC(=O)O[C@H]1[C@@H]2[C@@H](O)[C@]3(OC2(C)C)[C@H](C)CC[C@H](OC(C)=O)[C@@]3(C)[C@H]1OC(=O)c1ccccc1 | > 25 µg/mL | > 25 µg/mL
CC(=O)O[C@H]1CC[C@@H](C)[C@]23OC(C)(C)[C@H]([C@H](OC(=O)/C=C\c4ccccc4)[C@H](OC(=O)c4ccccc4)[C@]12C)[C@H]3O | 25 µg/mL (≈ 44.4 µM) | > 25 µg/mL
CC(=O)O[C@@H]1[C@@H]2[C@@H](OC(=O)c3ccccc3)[C@@]3(OC2(C)C)[C@@](C)([C@@H](OC(C)=O)CC[C@]3(C)O)[C@H]1OC(=O)c1ccccc1 | 12.5 µg/mL (≈ 21 µM) | > 25 µg/mL
CC(=O)O[C@H]1CC[C@@H](C)[C@@]23C[C@@H](C[C@H](OC(=O)/C=C/c4ccccc4)[C@]12C)C(C)(C)O3 | > 25 µg/mL | > 25 µg/mL
CC(=O)O[C@H]1[C@@H]2[C@@H](OC(=O)c3ccccc3)[C@@]3(OC2(C)C)[C@@](C)([C@@H](OC(C)=O)CC[C@]3(C)O)[C@H]1OC(=O)c1ccccc1 | > 25 µg/mL | > 25 µg/mL
CC(=O)O[C@H]1[C@@H]2[C@@H](OC(=O)c3ccccc3)[C@@]3(OC2(C)C)[C@](C)([C@H]1OC(=O)c1ccccc1)[C@@H](OC(C)=O)[C@@H](O)C[C@]3(C)O | > 25 µg/mL | > 25 µg/mL
CC(=O)O[C@H]1[C@@H]2[C@@H](OC(=O)c3cccnc3)[C@@]3(OC2(C)C)[C@@](C)([C@@H](OC(C)=O)CC[C@]3(C)O)[C@H]1OC(=O)c1ccccc1 | > 25 µg/mL | > 25 µg/mL
CC(=O)O[C@H]1CC[C@](C)(O)[C@]23OC(C)(C)[C@H]([C@H](OC(=O)/C=C/c4ccccc4)[C@H](OC(=O)c4ccccc4)[C@]12C)[C@H]3OC(C)=O | 12.5 µg/mL (≈ 20.1 µM) | > 25 µg/mL
CC(=O)O[C@H]1[C@@H]2[C@@H](O)[C@@]3(OC2(C)C)[C@@](C)([C@@H](OC(C)=O)CC[C@]3(C)O)[C@H]1O | > 25 µg/mL | > 25 µg/mL
CC(=O)O[C@H]1CC[C@@H](C)[C@]23OC(C)(C)[C@H](C[C@H](OC(=O)/C=C/c4ccccc4)[C@]12C)[C@H]3OC(C)=O | 12.5 µg/mL (≈ 25.8 µM) | > 25 µg/mL
CC(=O)O[C@H]1CC[C@](C)(O)[C@]23OC(C)(C)[C@H]([C@H](OC(=O)[C@H](O)[C@@H](O)c4ccccc4)[C@H](OC(=O)c4ccccc4)[C@]12C)[C@H]3O | > 25 µg/mL | > 25 µg/mL
CC(=O)O[C@@H]1[C@@H]2[C@@H](OC(=O)c3cccnc3)[C@@]3(OC2(C)C)[C@@](C)([C@@H](OC(C)=O)CC[C@]3(C)O)[C@H]1OC(=O)c1ccccc1 | > 25 µg/mL | > 25 µg/mL
CC(=O)O[C@H]1CC[C@](C)(O)[C@]23OC(C)(C)[C@H]([C@H](O)[C@H](OC(=O)c4ccccc4)[C@]12C)[C@H]3O [REISSANTIN D] | > 25 µg/mL | > 25 µg/mL
NNC(=O)c1ccncc1 [ISONIAZID] | 4 µg/mL (≈ 29.2 µM) | 0.125 µg/mL (≈ 0.911 µM)
CC(=O)O[C@H]1CC[C@@H](C)[C@]23OC(C)(C)[C@H](C[C@H](OC(=O)/C=C/c4ccccc4)[C@]12C)[C@H]3O | 25 µg/mL (≈ 56.5 µM) | > 25 µg/mL
CC(=O)O[C@H]1[C@@H]2[C@@H](OC(C)=O)[C@@]3(OC2(C)C)[C@@](C)([C@@H](OC(C)=O)CC[C@]3(C)O)[C@H]1O | > 25 µg/mL | > 25 µg/mL
CC(=O)O[C@H]1[C@@H](O)C[C@](C)(O)[C@]23OC(C)(C)[C@H]([C@H](OC(=O)/C=C/c4ccccc4)[C@H](OC(=O)c4ccccc4)[C@]12C)[C@H]3O | > 25 µg/mL | > 25 µg/mL
CC(=O)O[C@H]1CC[C@](C)(O)[C@]23OC(C)(C)[C@H]([C@H](OC(=O)/C=C\c4ccccc4)[C@H](OC(=O)c4ccccc4)[C@]12C)[C@H]3O | > 25 µg/mL | > 25 µg/mL
CO[C@H]1/C=C/O[C@@]2(C)Oc3c(C)c(O)c4c(O)c(c(/C=N/N5CCN(C)CC5)c(O)c4c3C2=O)NC(=O)/C(C)=C\C=C\[C@H](C)[C@H](O)[C@@H](C)[C@@H](O)[C@@H](C)[C@H](OC(C)=O)[C@@H]1C [RIFAMPIN] | > 16 µg/mL | 0.063 µg/mL (≈ 0.0766 µM)
CC(=O)O[C@H]1CC[C@@H](C)[C@]23OC(C)(C)[C@H](C[C@H](OC(=O)c4ccccc4)[C@]12C)[C@H]3OC(=O)c1ccccc1 | 6.2 µg/mL (≈ 11.9 µM) | > 25 µg/mL
CC(=O)O[C@H]1CC[C@](C)(O)[C@]23OC(C)(C)[C@H]([C@H](O)[C@H](OC(=O)c4ccccc4)[C@]12C)[C@H]3OC(C)=O | > 25 µg/mL | > 25 µg/mL
